Source: PubChem BioAssay
TAAR1 agonist: human TAAR1 agonists, primary screen, Fluo-8 calcium fluorescence, CHO RD-HGA16 cells. activation, % at 3 µM. 360,000 tested, 0.99% active. vehicle wells 0%, saturating PEA agonist 100%. Trace amine-associated receptor 1 (Homo sapiens), Q96RJ0;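 active = activation above the mean activation of all test compounds in the run plus 3 SD, cut at about 38% in these data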
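Signal – calcium-sensitive Fluo-8 signal, excitation 470-495, emission 515-575 nm · System – RD-HGA16 (CHO) cells co-expressing Gα16 and hTAAR1 · Incubation – 17-24 h seeding, 75 min 37 °C dye, 30 min RT · Compound dosing – 3 µM single concentration · Repeats – no replicates (n 1)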
TAAR1 antag: human TAAR1 antagonists, primary screen, Fluo-8 calcium fluorescence, CHO RD-HGA16 cells; Trace amine-associated receptor 1 (Homo sapiens), Q96RJ0; antagonist; inhibition, % at 3 µM; 360,000 tested, 1.5% active; AID 624466, 2012;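 active = inhibition above a per-plate cutoff, the mean inhibition of test compounds on that plate plus 3 SD, cut at about 49% in these data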;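 also: 0% = DMSO plus EC80 beta-PEA response and 100% = DMSO alone without agonist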
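Test system – hTAAR1-expressing CHO RD-HGA16 cells, Gα16-coupled · Reagent – β-PEA at EC80 concentration, post-compound challenge · Compound dosing – 3 µM, single point · Timing – 140 s kinetic read after compound, 140 s after agonist · Detection – Fluo-8 intracellular calcium dye fluorescence, real-time kinetic reads · Control set – DMSO and EC80 PEA controls · Repeats – n of 1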
GPR7 antag: GPR7 receptor antagonists, primary screen, cell-based, fluorescence, single concentration. Neuropeptides B/W receptor type 1 (Homo sapiens), P48145. GPR7-expressing cells, fluorescence antagonist assay. inhibition, % at 4.4 µM. 290,000 tested, 1.1% active. AID 1861, 2009; in the data active = inhibition above about 16%, passing the limit was not always enough;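 also: cells stimulated with the agonist NPW; 0% = agonist with vehicle and 100% = vehicle without agonist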
Target sequence (P48145 whole entry, looked up): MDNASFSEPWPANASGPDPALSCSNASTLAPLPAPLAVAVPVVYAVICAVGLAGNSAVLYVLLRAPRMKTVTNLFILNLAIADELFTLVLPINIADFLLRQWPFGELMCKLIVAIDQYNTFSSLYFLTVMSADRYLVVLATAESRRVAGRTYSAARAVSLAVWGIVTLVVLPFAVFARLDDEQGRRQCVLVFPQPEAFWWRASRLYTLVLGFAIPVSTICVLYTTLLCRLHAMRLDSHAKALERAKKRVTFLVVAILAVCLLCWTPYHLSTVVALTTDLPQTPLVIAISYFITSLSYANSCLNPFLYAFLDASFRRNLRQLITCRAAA
CHO parental Ca: ATP-evoked calcium signal inhibitors, parental CHO, primary screen, counter-screen for OX1R antagonist project, cell-based, fluorescence, Fluo-8 calcium dye | inhibition, % at 5.6 µM | AID 463079, 2010 | 330,000 tested, 0.63% active | parental CHO-K1, ATP-induced calcium, Fluo-8 fluorescence;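 active = inhibition above that plate's mean sample inhibition plus 3 SD, cut at about 26% in these data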;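 also: 0% = ATP-challenged DMSO wells and 100% = DMSO wells without ATP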
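material = parental CHO cells | also added = ATP as calcium-mobilizing challenge | dosing = single point at 5.6 µM | detection = intracellular calcium via Fluo-8 no-wash fluorescent dye | read-out = % inhibition | benchmarks = low control ATP plus DMSO, high control DMSO only | repeats = one well per compound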
OX1R antag-1: antagonists of human orexin 1 receptor (OX1R); Orexin/Hypocretin receptor type 1 (Homo sapiens), O43613; OX1R-expressing cells, FRET antagonist read-out; inhibition, % at 6.6 µM; 330,000 tested, 1.8% active; AID 485270, 2010; in the data active = inhibition mostly above about 38%, no sharp cut-off; inactive = mostly below about 40%;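 also: 0% = agonist challenge alone and 100% = reference antagonist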
Target sequence (O43613 whole entry, looked up): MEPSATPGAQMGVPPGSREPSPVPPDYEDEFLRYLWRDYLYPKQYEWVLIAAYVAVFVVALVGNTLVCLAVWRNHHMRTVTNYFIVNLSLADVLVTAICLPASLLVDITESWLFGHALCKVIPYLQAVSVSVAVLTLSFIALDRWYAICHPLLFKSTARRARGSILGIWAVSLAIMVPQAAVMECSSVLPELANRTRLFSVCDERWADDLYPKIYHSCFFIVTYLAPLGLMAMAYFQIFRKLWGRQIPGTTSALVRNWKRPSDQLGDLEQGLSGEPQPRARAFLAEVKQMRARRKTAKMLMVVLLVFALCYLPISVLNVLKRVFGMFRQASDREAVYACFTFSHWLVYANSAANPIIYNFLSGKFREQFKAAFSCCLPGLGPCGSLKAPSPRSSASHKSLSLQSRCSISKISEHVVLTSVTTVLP
OX1R antag-2: OX1R (HCRTR1) antagonists, primary screen, fluorescence, CHO/OX1R cells, Fluo-8 calcium, orexin A. Orexin/Hypocretin receptor type 1 (Homo sapiens), O43613. Fluo-8 calcium fluorescence. inhibition, % at 5 µM. 330,000 tested, 0.43% active;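 active = inhibition above its plate's threshold, mean inhibition of all tested compounds on the plate plus 3 SD, cut at about 37% in these data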;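 also: 0% = orexin A challenge wells and 100% = SB-334867-A antagonist wells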
* = called active by the depositor; nt = no result shown. This is a sample that favours compounds with a hit; in the whole collection about 4.5% have one here.

SMILES | TAAR1 agonist | TAAR1 antag | GPR7 antag | CHO parental Ca | OX1R antag-1 | OX1R antag-2
CCC(C)(C(=O)NC1CCCC1)N(Cc1cccs1)C(=O)Cc1cccs1 (configuration not stated) | 2.6 | -4.8 | 42.5* | -8.3 | 24.1 | -23.5
CC(=O)Nc1ccc(S(=O)(=O)N2CCNC(=O)C2)cc1 | 3.1 | -4.6 | nt | -7.5 | 6.4 | -7.9
CCn1cc(/C=N/N=C2\CCC3C4CCc5cc(O)ccc5C4CC[C@]23C)c(C)n1 (some centres not stated) | 11.1 | 33.5 | -2.0 | 38.1* | 52.6 | 29.7
O=[N+]([O-])c1ccc(N=Nc2c(Cl)cc(O)cc2Cl)cc1 | 3.4 | 58.8* | 62.2* | 66.6* | 58.1* | 39.1*
C=CCNC(=O)O/N=C/c1csc([N+](=O)[O-])c1 | 0.3 | -1.1 | -1.4 | -11.9 | 41.9* | -4.3
CC(=O)c1c(C)[nH]c(C(=O)CSc2ccc(F)cc2)c1C | 5.6 | 13.9 | -9.7 | 33.1* | 17.8 | 13.6
O=C(Nc1nnc(CSCc2ccccc2F)s1)c1cccc([N+](=O)[O-])c1 | 2.5 | 9.9 | 16.6 | -4.3 | 42.8* | -16.6
O=C(c1ccco1)N1CCN(Cc2cc(=O)c(OCc3ccc([N+](=O)[O-])cc3)co2)CC1 | -0.1 | -32.4 | nt | -5.1 | 38.8* | -11.7
CN(Cc1ccccc1Br)C(=O)CN1C(=O)NC2(CCCCCC2)C1=O | 7.5 | 10.5 | nt | -20.4 | 7.4 | -29.5
COc1ccccc1NC(=O)Cn1c(C)cc(=O)c2cccc(OC)c21 | 13.5 | 34.9 | -13.8 | -5.2 | 17.5 | -3.0
O=C(N/N=C/c1ccc([N+](=O)[O-])cc1)c1[nH]ncc1Br | 3.6 | -5.9 | -1.8 | -4.8 | 58.1* | -12.7
O=C(COC(=O)c1ccc(Cl)c(S(=O)(=O)N2CCCCCC2)c1)Nc1ccccc1 | 10.0 | 53.3* | -8.5 | -10.0 | -6.2 | -13.2
O=C1Nc2ccccc2OCc2c1cccc2[N+](=O)[O-] | 2.8 | -14.5 | 6.1 | 1.0 | 39.6* | -8.1
COC(=O)C1=C(C)N(C)C(=NCc2ccc(OC)cc2)NC1c1cccc(F)c1 (configuration not stated) | 3.7 | -7.3 | nt | nt | nt | nt
O=C(Nc1ccc2c(c1)OCO2)c1c(Cl)nc2sccn12 | 3.9 | -8.0 | -15.4 | -31.0 | 58.1* | -15.7
CCN(CC(=O)Nc1ccccc1C(F)(F)F)C(=O)c1ccc2c(c1)NC(=O)C(C)S2 (configuration not stated) | 8.2 | -7.8 | nt | nt | nt | nt
CC(C)c1ccc(N(C(=O)c2snc(C(N)=O)c2N)C(C(=O)NCC2CCCO2)c2ccc(N(C)C)cc2)cc1 (configuration not stated) | 24.1 | 55.3* | -30.4 | nt | nt | nt
CCC(=O)Nc1ccc2c(c1)C(=O)c1ccccc1C2=O | 2.5 | 3.9 | 3.3 | -6.2 | 37.0* | -11.0
COCCNC(=O)c1cc(-c2ccccc2)sc1N | 3.7 | -0.2 | nt | nt | nt | nt
CCOC(=O)[C@]12CCCC=C1N(Cc1ccc3c(c1)OCO3)C(=O)[C@H](CC(=O)NCCC(C)C)C2 | 1.7 | -13.9 | nt | nt | nt | nt
CCN(CC(=O)Nc1ccccc1C(F)(F)F)C(=O)CCc1nc2sc3c(c2c(=O)[nH]1)CCCC3 | 3.0 | -29.9 | nt | -12.8 | 42.1* | -6.5
COc1ccc(OCCSc2nc3ccccc3n2CCC(=O)O)cc1 | -0.8 | 6.2 | -4.3 | 7.4 | 54.5* | 23.4
CC(=O)c1cccc(NC(=O)c2cccc(S(=O)(=O)N3CCOCC3)c2)c1 | 0.9 | -2.6 | -2.9 | -15.7 | 8.7 | -7.4
Cn1c(=O)c2c(n(C)c1=O)n(C)c(=O)n2C | 0.9 | -13.5 | nt | nt | nt | nt
COc1cc(/C=N/N2C(=O)CSC2=S)cc(Br)c1O | 62.3* | 32.4 | -2.7 | nt | nt | nt
SMILES | TAAR1 agonist | TAAR1 antag | GPR7 antag | CHO parental Ca | OX1R antag-1 | OX1R antag-2
Fc1ccc2nc(Nc3nc4c(F)cc(F)cc4s3)sc2c1 | 3.8 | -4.5 | -8.7 | 10.7 | 21.0 | -11.2
Cc1c(NC(=O)C2CCCN2S(=O)(=O)c2cccc3nsnc23)cccc1C(=O)O (configuration not stated) | -0.1 | 11.8 | -1.6 | -10.4 | 48.2* | -13.0
NS(=O)(=O)c1ccc(CCNCc2ccccc2OCc2ccc(Cl)cc2)cc1 | 13.2 | -3.1 | 23.0 | 3.8 | 8.5 | -3.9
Nc1ccn([C@@H]2O[C@H](C(=O)N3CCN(CCO)CC3)[C@@H](O)[C@H]2O)c(=O)n1 | 0.6 | 7.5 | nt | nt | nt | nt
O=[N+]([O-])c1ccc(S(=O)(=O)CC(CN2CCOCC2)N2CCOCC2)cc1 (configuration not stated) | 3.9 | 13.6 | 0.6 | -12.5 | 49.3* | 0.2
Cc1ccc(C)c(C(C)NC(=S)NCc2ccc(F)cc2)c1 (configuration not stated) | 18.2 | -2.6 | 22.1 | 66.7* | 30.6 | 41.4*
O=C(NCc1cc(C(F)(F)F)ccc1Cl)c1cccc2c1C(=O)c1ccc(N3CCC(N4CCCCC4)CC3)cc1S2(=O)=O | 16.2 | 59.2* | nt | nt | nt | nt
Cc1ccc(-c2cc(C(=O)N3CCN(c4ncccn4)CC3)c3ccccc3n2)cc1 | 16.5 | 50.5* | -12.2 | -33.2 | 13.1 | -34.6
OC(c1cc(-c2cccc(Cl)c2)nc2ccccc12)C1CCCCN1 (configuration not stated) | 29.3 | 44.0 | nt | nt | nt | nt
CC(C)(OC(=O)c1cccs1)c1cc2ccccc2c(=O)o1 | 3.1 | 3.7 | nt | -17.3 | 2.8 | 6.2
O=C(COC(=O)c1cc[n+]([O-])cc1)Nc1cc([N+](=O)[O-])ccc1Cl | 3.5 | -12.4 | nt | -13.9 | 57.2* | -9.5
O=C(COC(=O)C1CC2CCCC(C1)C2=O)NNC(=O)c1ccc([N+](=O)[O-])cc1 (configuration not stated) | -0.1 | -15.9 | nt | -0.2 | 69.2* | -15.4
CC(C)Cn1c(-c2ccco2)nc2c(c(=O)c3ccccc3n2C)c1=O | 16.2 | -4.7 | -9.6 | -20.6 | 23.0 | -8.7
CC(=O)c1c(C)[nH]c(C(=O)OC(C)C(=O)NC2CCCCC2)c1C (configuration not stated) | 2.3 | 4.0 | nt | nt | nt | nt
c1ccc2c(c1)OCC(CNCC1COc3ccccc3O1)O2 (configuration not stated) | 4.7 | 1.0 | -6.3 | -14.9 | 9.4 | -25.4
O=C(Nc1cccc(Cl)c1)NC1CCN(C2CCCCC2)C1 (configuration not stated) | 4.3 | 4.8 | -3.1 | -17.6 | -4.7 | -28.1
Oc1ccc(Cl)cc1CNCc1ccc(F)c(F)c1 | 42.9* | 4.8 | nt | -9.7 | 0.1 | 1.2
